≈ marks a conversion by molar mass, not a printed value.
Columns and labels:
Streptococcus pneumoniae [1] = assay: Bactericidal activity against methicillin-resistant Streptococcus pneumoniae ATCC 700677 incubated for 18 to 20 hrs followed by replating on tryptic soy agar plate and further incubated for 18 to 24 hrs by CLSI-based broth microdilution assay; type: functional
Method in brief: (§1)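 MBC: after the broth microdilution MIC (CAMHB, ~5 × 10^5 CFU/mL, 37 °C, 18-20 h), 4 µL from wells without growth plated onto tryptic soy agar. Plates incubated 37 °C for 18-20 h. MBC is the lowest concentration giving 99.9% reduction in growth.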

Streptococcus pneumoniae [2] = assay: Bactericidal activity against cephalosporin-resistant Streptococcus pneumoniae ATCC 51916 incubated for 18 to 20 hrs followed by replating on tryptic soy agar plate and further incubated for 18 to 24 hrs by CLSI-based broth microdilution assay; type: functional; method in brief: as §1
Listeria monocytogenes [3] = assay: Bactericidal activity against Listeria monocytogenes ATCC 19111 incubated for 18 to 20 hrs followed by replating on tryptic soy agar plate and further incubated for 18 to 24 hrs by CLSI-based broth microdilution assay; type: functional
Enterococcus faecium [4] = assay: Bactericidal activity against vancomycin-resistant Enterococcus faecium ATCC 700221 incubated for 18 to 20 hrs followed by replating on tryptic soy agar plate and further incubated for 18 to 24 hrs by CLSI-based broth microdilution assay; type: functional; method in brief: as §1
Enterococcus faecalis = assay: Bactericidal activity against vancomycin-resistant Enterococcus faecalis ATCC 51299 incubated for 18 to 20 hrs followed by replating on tryptic soy agar plate and further incubated for 18 to 24 hrs by CLSI-based broth microdilution assay; type: functional; method in brief: as §1
[5] = test system: Staphylococcus epidermidis; assay: Bactericidal activity against methicillin-resistant Staphylococcus epidermidis NRS101 incubated for 18 to 20 hrs followed by replating on tryptic soy agar plate and further incubated for 18 to 24 hrs by CLSI-based broth microdilution assay; type: functional
Listeria monocytogenes [6] = assay: Antibacterial activity against Listeria monocytogenes ATCC 19111 after 18 to 20 hrs by CLSI-based broth microdilution assay; type: functional
Enterococcus faecium [7] = assay: Antibacterial activity against vancomycin-resistant Enterococcus faecium ATCC 700221 after 18 to 20 hrs by CLSI-based broth microdilution assay; type: functional
Method in brief: (§2)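 Broth microdilution per CLSI. Strains grown aerobically overnight on tryptone soy agar at 37 °C, adjusted to 0.5 McFarland, then diluted in cation-adjusted Mueller-Hinton broth to about 5 × 10^5 CFU/mL. Compounds (10 mg/mL DMSO stocks) serially diluted. Incubated aerobically at 37 °C for 18-20 h. MIC is the lowest concentration with no visible growth.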

[8] = test system: Staphylococcus epidermidis; assay: Antibacterial activity against methicillin-resistant Staphylococcus epidermidis NRS101 after 18 to 20 hrs by CLSI-based broth microdilution assay; type: functional; method in brief: as §2
Staphylococcus aureus [9] = assay: Bactericidal activity against vancomycin-resistant Staphylococcus aureus 12 incubated for 18 to 20 hrs followed by replating on tryptic soy agar plate and further incubated for 18 to 24 hrs by CLSI-based broth microdilution assay; type: functional; method in brief: as §1
Staphylococcus aureus [10] = assay: Bactericidal activity against vancomycin-resistant Staphylococcus aureus 10 incubated for 18 to 20 hrs followed by replating on tryptic soy agar plate and further incubated for 18 to 24 hrs by CLSI-based broth microdilution assay; type: functional; method in brief: as §1
Staphylococcus aureus [11] = assay: Bactericidal activity against methicilline-resistant Staphylococcus aureus NRS386 USA700 incubated for 18 to 20 hrs followed by replating on tryptic soy agar plate and further incubated for 18 to 24 hrs by CLSI-based broth microdilution assay; type: functional; method in brief: as §1
Staphylococcus aureus [12] = assay: Bactericidal activity against methicilline-resistant Staphylococcus aureus NRS385 USA500 incubated for 18 to 20 hrs followed by replating on tryptic soy agar plate and further incubated for 18 to 24 hrs by CLSI-based broth microdilution assay; type: functional; method in brief: as §1
Staphylococcus aureus [13] = assay: Bactericidal activity against methicilline-resistant Staphylococcus aureus NRS384 USA300 incubated for 18 to 20 hrs followed by replating on tryptic soy agar plate and further incubated for 18 to 24 hrs by CLSI-based broth microdilution assay; type: functional; method in brief: as §1
Staphylococcus aureus [14] = assay: Bactericidal activity against methicilline-resistant Staphylococcus aureus NRS123 USA400 incubated for 18 to 20 hrs followed by replating on tryptic soy agar plate and further incubated for 18 to 24 hrs by CLSI-based broth microdilution assay; type: functional; method in brief: as §1
Staphylococcus aureus [15] = assay: Bactericidal activity against methicilline-resistant Staphylococcus aureus NRS-119 incubated for 18 to 20 hrs followed by replating on tryptic soy agar plate and further incubated for 18 to 24 hrs by CLSI-based broth microdilution assay; type: functional; method in brief: as §1
Staphylococcus aureus [16] = assay: Bactericidal activity against methicilline-sensitive Staphylococcus aureus NRS-107 incubated for 18 to 20 hrs followed by replating on tryptic soy agar plate and further incubated for 18 to 24 hrs by CLSI-based broth microdilution assay; type: functional; method in brief: as §1
Staphylococcus aureus [17] = assay: Bactericidal activity against methicilline-sensitive Staphylococcus aureus ATCC 6538 incubated for 18 to 20 hrs followed by replating on tryptic soy agar plate and further incubated for 18 to 24 hrs by CLSI-based broth microdilution assay; type: functional; method in brief: as §1
Staphylococcus aureus [18] = assay: Bactericidal activity against Staphylococcus aureus ATCC BAA42 incubated for 18 to 20 hrs followed by replating on tryptic soy agar plate and further incubated for 18 to 24 hrs by CLSI-based broth microdilution assay; type: functional; method in brief: as §1
Staphylococcus aureus [19] = assay: Antibacterial activity against vancomycin-resistant Staphylococcus aureus 12 after 18 to 20 hrs by CLSI-based broth microdilution assay; type: functional; method in brief: as §2
Staphylococcus aureus [20] = assay: Antibacterial activity against vancomycin-resistant Staphylococcus aureus 10 after 18 to 20 hrs by CLSI-based broth microdilution assay; type: functional; method in brief: as §2
Staphylococcus aureus [21] = assay: Antibacterial activity against methicilline-resistant Staphylococcus aureus NRS385 USA500 after 18 to 20 hrs by CLSI-based broth microdilution assay; type: functional; method in brief: as §2
Staphylococcus aureus [22] = assay: Antibacterial activity against methicilline-resistant Staphylococcus aureus NRS386 USA700 after 18 to 20 hrs by CLSI-based broth microdilution assay; type: functional; method in brief: as §2
Staphylococcus aureus [23] = assay: Antibacterial activity against methicilline-resistant Staphylococcus aureus NRS384 USA300 after 18 to 20 hrs by CLSI-based broth microdilution assay; type: functional; method in brief: as §2
Staphylococcus aureus [24] = assay: Antibacterial activity against methicilline-resistant Staphylococcus aureus NRS123 USA400 after 18 to 20 hrs by CLSI-based broth microdilution assay; type: functional; method in brief: as §2
Staphylococcus aureus [25] = assay: Antibacterial activity against methicilline-resistant Staphylococcus aureus NRS-119 after 18 to 20 hrs by CLSI-based broth microdilution assay; type: functional; method in brief: as §2
Staphylococcus aureus [26] = assay: Antibacterial activity against methicilline-sensitive Staphylococcus aureus ATCC 6538 after 18 to 20 hrs by CLSI-based broth microdilution assay; type: functional; method in brief: as §2
Staphylococcus aureus [27] = assay: Antibacterial activity against methicilline-sensitive Staphylococcus aureus NRS-107 after 18 to 20 hrs by CLSI-based broth microdilution assay; type: functional; method in brief: as §2
Staphylococcus aureus [28] = assay: Antibacterial activity against Staphylococcus aureus ATCC BAA42 after 18 to 20 hrs by CLSI-based broth microdilution assay; type: functional; method in brief: as §2
Staphylococcus aureus [29] = assay: Antibacterial activity against methicillin-resistant Staphylococcus aureus NRS384 USA300 after 18 to 20 hrs by broth microdilution assay; type: functional; method in brief: as §2
[30] = Aqueous solubility of the compound in phosphate buffered saline assessed as concentration that produces no precipitate measured as OD at 540 nm; type: physicochemical

CC(=O)NC[C@H]1CN(c2ccc(N3CCOCC3)c(F)c2)C(=O)O1 [LINEZOLID]
MBC (Streptococcus pneumoniae [1]): 16 µg/mL (≈ 47.4 µM) | MBC (Streptococcus pneumoniae [2]): 32 µg/mL (≈ 94.9 µM) | MBC (Listeria monocytogenes [3]): 32 µg/mL (≈ 94.9 µM) | MBC (Enterococcus faecium [4]): 16 µg/mL (≈ 47.4 µM) | MBC (Enterococcus faecalis): 16 µg/mL (≈ 47.4 µM) | MBC [5]: 8 µg/mL (≈ 23.7 µM) | MIC (Listeria monocytogenes [6]): ≤ 0.5 µg/mL | MIC (Enterococcus faecium [7]): 1 µg/mL (≈ 2.96 µM) | MIC [8]: 0.5 µg/mL (≈ 1.48 µM) | MBC (Staphylococcus aureus [9]): 64 µg/mL (≈ 190 µM) | MBC (Staphylococcus aureus [10]): > 64 µg/mL | MBC (Staphylococcus aureus [11]): 16 µg/mL (≈ 47.4 µM) | MBC (Staphylococcus aureus [12]): 32 µg/mL (≈ 94.9 µM) | MBC (Staphylococcus aureus [13]): 32 µg/mL (≈ 94.9 µM) | MBC (Staphylococcus aureus [14]): 64 µg/mL (≈ 190 µM) | MBC (Staphylococcus aureus [15]): > 64 µg/mL | MBC (Staphylococcus aureus [16]): 64 µg/mL (≈ 190 µM) | MBC (Staphylococcus aureus [17]): 16 µg/mL (≈ 47.4 µM) | MBC (Staphylococcus aureus [18]): 16 µg/mL (≈ 47.4 µM) | MIC (Staphylococcus aureus [19]): 1 µg/mL (≈ 2.96 µM) | MIC (Staphylococcus aureus [20]): 1 µg/mL (≈ 2.96 µM) | MIC (Staphylococcus aureus [21]): 1 µg/mL (≈ 2.96 µM) | MIC (Staphylococcus aureus [22]): 1 µg/mL (≈ 2.96 µM) | MIC (Staphylococcus aureus [23]): 1 µg/mL (≈ 2.96 µM) | MIC (Staphylococcus aureus [24]): 1 µg/mL (≈ 2.96 µM) | MIC (Staphylococcus aureus [25]): 64 µg/mL (≈ 190 µM) | MIC (Staphylococcus aureus [26]): 1 µg/mL (≈ 2.96 µM) | MIC (Staphylococcus aureus [27]): 1 µg/mL (≈ 2.96 µM) | MIC (Staphylococcus aureus [28]): 1 µg/mL (≈ 2.96 µM) | MIC (Staphylococcus aureus [29]): 1 µg/mL (≈ 2.96 µM)

C/C(=N\NC(=N)N)c1sc(-c2ccc(N3CCC3)cc2)nc1C
MIC (Staphylococcus aureus [29]): > 128 µg/mL

C/C(=N\NC(=N)N)c1sc(-c2ccc(N3CC(O)C3)cc2)nc1C
MIC (Staphylococcus aureus [29]): 64 µg/mL (≈ 186 µM)

C/C(=N\NC(=N)N)c1sc(-c2ccc(N3CCC4CCCCC4C3)cc2)nc1C (centres undefined)
MIC (Staphylococcus aureus [29]): > 128 µg/mL

C/C(=N\NC(=N)N)c1sc(-c2ccc(C3CCCCC3)cc2)nc1C
solubility kinetic [30]: 2.7 µM (≈ 0.96 µg/mL)

— ChEMBL document CHEMBL4406834, “Phenylthiazoles with nitrogenous side chain: An approach to overcome molecular obesity” (Eur J Med Chem, 2019)
